In series [1] the target is T1, Sigma non-opioid intracellular receptor 1 (Homo sapiens, UniProt Q99720). In words: Displacement of [3H] Pentazocine from sigma 1 receptor in HEK293 cell membrane. Type of series: cell membranes. The settings on record: read-out: Ki.
Series [2] has as its target T2, D(4) dopamine receptor (Homo sapiens, UniProt P21917).
T2 sequence (P21917 whole entry): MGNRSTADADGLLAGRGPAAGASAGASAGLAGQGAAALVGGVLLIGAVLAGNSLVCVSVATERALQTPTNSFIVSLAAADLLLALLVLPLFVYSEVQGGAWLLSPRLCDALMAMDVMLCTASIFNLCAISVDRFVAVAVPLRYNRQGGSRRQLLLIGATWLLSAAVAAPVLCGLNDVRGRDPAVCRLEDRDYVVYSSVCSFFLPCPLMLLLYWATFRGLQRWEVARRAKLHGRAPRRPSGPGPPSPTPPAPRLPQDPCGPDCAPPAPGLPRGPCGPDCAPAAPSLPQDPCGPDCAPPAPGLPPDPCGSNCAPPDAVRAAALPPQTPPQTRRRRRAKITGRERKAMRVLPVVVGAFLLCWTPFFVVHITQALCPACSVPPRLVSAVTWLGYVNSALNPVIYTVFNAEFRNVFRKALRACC
In words: Displacement of [3H]N-methylspiperone from D4 receptor in HEK293 cell membrane. It counts as cell membranes. Particulars: read-out: Ki.

Series [3] deals with T1, Sigma non-opioid intracellular receptor 1. Briefly: Binding affinity to sigma 1 receptor in human Jurkat cells. Type of series: cell-based.
Series [4] addresses Sigma intracellular receptor 2 (Homo sapiens, UniProt Q5BJF2). In words: Displacement of [3H]DTG from sigma-2 receptor in HEK293 cell membrane assessed as inhibition constant. Type of series: cell membranes. In a few lines: (§1)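 Competitive radioligand binding in membranes harvested from HEK293 cells, with one radioligand per target: [3H]N-methylspiperone for D2, D3 and D4; [3H]SCH23390 for D1 and D5; [3H]pentazocine for σ1; [3H]DTG for σ2. Ki derived from inhibition of binding, each run in triplicate.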

Series [5] addresses D(1A) dopamine receptor (Homo sapiens, UniProt P21728). Briefly: Displacement of [3H]SCH23390 from D1 receptor in HEK293 cell membrane assessed as inhibition constant. It counts as cell membranes. In a few lines:
as §1
(Displacement assays read how much labelled ligand stays bound in the presence of the test substance.)

A short description of series [6]: Half life in mouse plasma at 5 mg/kg, ip measured after 24 hrs. It counts as ADME, organism-based. The settings on record: in vivo. In outline:
(§2)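 Discrete mouse study, single intraperitoneal dose of 5 mg/kg in 10% DMSO/10% Cremophor EL/30% PEG400/50% water. Plasma and brain concentrations followed over 24 h. Parameters estimated by non-compartmental analysis.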

Series [7] can be described thus: Half life in mouse brain at 5 mg/kg, ip measured after 24 hrs. It counts as ADME, organism-based. The settings on record: in vivo. In outline: as §2
Series [8] in a line: Mean residence time in mouse plasma at 5 mg/kg, ip measured after 24 hrs. It counts as ADME, organism-based. The settings on record: in vivo. In a few lines:
as §2

The nature of series [9]: Mean residence time in mouse brain at 5 mg/kg, ip measured after 24 hrs. Type of series: ADME, organism-based. Particulars: in vivo. In outline:
as §2

A short description of series [10]: Tmax in mouse plasma at 5 mg/kg, ip measured after 24 hrs. Type of series: ADME, organism-based. The settings on record: in vivo. In a few lines:
as §2

Series [11] in a line: Tmax in mouse brain at 5 mg/kg, ip measured after 24 hrs. Type of series: ADME, organism-based. Particulars: in vivo. In a few lines: as §2
Series [12] in a line: Cmax in mouse plasma at 5 mg/kg, ip measured after 24 hrs. Set-up: dose 5 mg/kg, time 24 hrs, route ip. The settings on record: in vivo. Type of series: ADME, organism-based. In outline:
as §2

The nature of series [13]: Cmax in mouse brain at 5 mg/kg, ip measured after 24 hrs. It counts as ADME, organism-based. More on the design: time 24 hrs, dose 5 mg/kg, route ip. In a few lines: as §2
Series [14] is described as follows: AUC(infinity) in mouse plasma at 5 mg/kg, ip measured after 24 hrs. The settings on record: in vivo. More on the design: dose 5 mg/kg, time 24 hrs, route ip. It counts as ADME, organism-based. In outline:
as §2

Series [15] in a line: AUC(infinity) in mouse brain at 5 mg/kg, ip measured after 24 hrs. It counts as ADME, organism-based. More on the design: dose 5 mg/kg, time 24 hrs, route ip. In outline:
as §2

Series [16] can be described thus: Ratio of total drug concentration in mouse brain to plasma at 5 mg/kg, ip measured after 1 hr. Type of series: ADME, organism-based. In outline: (§3)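 Mice received 5 mg/kg IP in 10% DMSO/10% Cremophor EL/30% PEG400/50% water. Kp is total brain concentration divided by total plasma concentration, taken at 1 h and 5 h post-dose.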
Series [17] is described as follows: Ratio of total drug concentration in mouse brain to plasma at 5 mg/kg, ip measured after 5 hrs. Type of series: ADME, organism-based. In outline:
as §3

Series [18] is described as follows: Ratio of free drug concentration in mouse brain to plasma at 5 mg/kg, ip measured after 1 hr. Type of series: ADME, organism-based. In a few lines: (§4)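 Mice received 5 mg/kg IP in 10% DMSO/10% Cremophor EL/30% PEG400/50% water. Kp,uu is free brain over free plasma concentration at 1 h and 5 h. Free levels are corrected with unbound fractions measured in mouse plasma protein binding and in mouse brain homogenate binding.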

The nature of series [19]: Ratio of free drug concentration in mouse brain to plasma at 5 mg/kg, ip measured after 5 hrs. It counts as ADME, organism-based. The settings on record: read-out: K(p,uu,brain). In a few lines: as §4

T1 sequence (Q99720 whole entry): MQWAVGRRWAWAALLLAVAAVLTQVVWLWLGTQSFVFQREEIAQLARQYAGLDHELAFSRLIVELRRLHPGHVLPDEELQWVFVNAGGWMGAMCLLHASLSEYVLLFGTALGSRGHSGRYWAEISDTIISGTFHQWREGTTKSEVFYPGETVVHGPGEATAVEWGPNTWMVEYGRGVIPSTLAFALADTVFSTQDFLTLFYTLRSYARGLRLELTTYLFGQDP
Chain of D(1A) dopamine receptor (P21728 whole entry): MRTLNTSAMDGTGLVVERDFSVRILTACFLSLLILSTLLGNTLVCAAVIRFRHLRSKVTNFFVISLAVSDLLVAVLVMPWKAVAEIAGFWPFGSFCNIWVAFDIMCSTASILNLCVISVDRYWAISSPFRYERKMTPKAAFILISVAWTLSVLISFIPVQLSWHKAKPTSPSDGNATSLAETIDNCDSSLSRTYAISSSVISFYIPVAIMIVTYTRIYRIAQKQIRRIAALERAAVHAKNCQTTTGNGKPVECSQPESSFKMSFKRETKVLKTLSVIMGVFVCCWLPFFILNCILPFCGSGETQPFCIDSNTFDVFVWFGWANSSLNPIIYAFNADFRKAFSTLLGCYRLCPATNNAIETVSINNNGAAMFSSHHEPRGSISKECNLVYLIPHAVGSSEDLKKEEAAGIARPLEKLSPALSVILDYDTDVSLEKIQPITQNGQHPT
Chain of Sigma intracellular receptor 2 (Q5BJF2 whole entry): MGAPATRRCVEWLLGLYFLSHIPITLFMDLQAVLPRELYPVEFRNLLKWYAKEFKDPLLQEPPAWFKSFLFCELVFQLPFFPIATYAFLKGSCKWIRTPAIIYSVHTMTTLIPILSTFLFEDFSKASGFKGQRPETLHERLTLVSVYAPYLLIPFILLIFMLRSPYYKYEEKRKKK

As to `Fc1cc(COC2CCN(Cc3ccc4[nH]cnc4c3)CC2)ccc1Cl`, the inhibition constant (Ki) in series [1] was 3.1 nM; in [2], 1160 nM; in [3] it was 3.9 nM; in [4], 70 nM; in series [5] it was greater than 10000 nM. For the same compound, the t1/2 in series [6] came to 3.68 h; in series [7], 6.88 h. The MRT in series [8] worked out at 4.54 h; in series [9], 8.3 h. Further, the time of peak concentration (Tmax) came to 0.67 h in series [10] and 1.67 h in series [11]. The results for the Cmax in [12] and in series [13] were 401 ng/mL and 1890 ng/mL, respectively. Also, the exposure (AUC) in series [14] turned out to be 2225 ng·h/mL. The compound also showed an AUC(0-inf) in [15] of 13900 ng·h/mL. Besides, in series [16], the Kp is on record as 4.94. Moreover, the partition ratio (Kp) at 5 h in series [17] was determined as 2.4. Further, the “K(p,uu,brain)” value in series [18] is on record as 2.43. In series [19], the Kp uu at 5 h came out at 4.88.

For orientation: Ki means a dissociation constant, usually derived from enzyme kinetics or from competition with a known ligand. Broadly, the MRT is the average time that molecules of a dose stay in the body. Broadly, the Tmax is the time from dosing to the highest level. The term Cmax denotes the peak of the concentration-time curve. Broadly, the AUC is the area under the concentration-time curve, a measure of exposure. The AUC(0-inf) is total exposure, with the tail of the curve extrapolated. A low value points to less exposure. The term Kp denotes the ratio of the level in a tissue or fluid to that in plasma or blood.
